# From PubChem BioAssay
# KCNQ1 inh: inhibitors of human KCNQ1 potassium channel | P51787 | CHO-K1 KCNQ1, FluxOR thallium flux fluorescence; hits give high values | B-score at 10 µM | 310,000 tested, 1.3% active;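 active = compounds whose thallium flux B-score, printed positive for inhibition, exceeds three library SD while starting fluorescence stays within three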;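 note: channel opened by potassium depolarization with thallium stimulus after 20 min compound exposure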
# Target sequence (P51787 whole entry, looked up): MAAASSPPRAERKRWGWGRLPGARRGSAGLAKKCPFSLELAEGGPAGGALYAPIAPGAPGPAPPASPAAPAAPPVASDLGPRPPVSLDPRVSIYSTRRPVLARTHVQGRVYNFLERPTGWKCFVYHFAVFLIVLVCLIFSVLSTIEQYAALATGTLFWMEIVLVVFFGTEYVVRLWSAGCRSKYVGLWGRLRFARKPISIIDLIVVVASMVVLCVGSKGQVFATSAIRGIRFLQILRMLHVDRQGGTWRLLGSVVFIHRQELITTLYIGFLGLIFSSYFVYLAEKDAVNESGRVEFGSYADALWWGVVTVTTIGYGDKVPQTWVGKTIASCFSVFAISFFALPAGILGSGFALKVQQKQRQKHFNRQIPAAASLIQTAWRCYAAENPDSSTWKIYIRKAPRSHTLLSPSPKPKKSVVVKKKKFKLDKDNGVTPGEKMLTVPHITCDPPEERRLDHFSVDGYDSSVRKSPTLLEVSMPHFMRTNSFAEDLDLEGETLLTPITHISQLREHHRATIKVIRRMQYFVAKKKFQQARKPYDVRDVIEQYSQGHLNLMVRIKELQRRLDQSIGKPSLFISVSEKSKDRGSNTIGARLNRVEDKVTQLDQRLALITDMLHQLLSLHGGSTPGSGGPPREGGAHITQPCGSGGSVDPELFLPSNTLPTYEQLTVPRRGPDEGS
# KCNK9 inh: blocks the human KCNK9 two-pore domain potassium channel; B-score at 10 µM; Q9NPC2; 310,000 tested, 1.2% active; AID 488922; HEK293 KCNK9, FluxOR thallium flux fluorescence; hits give low values;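 active = ratio B-score over 3 SD below the library mean, with starting fluorescence within 5 SD of its mean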;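 note: negative B-score means less thallium flux so channel inhibition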
# KCNQ1 pot: potentiators or activators of human KCNQ1 potassium channel | P51787 | CHO-K1 KCNQ1, thallium flux FluxOR fluorescence; hits give high values | B-score at 10 µM | 310,000 tested, 0.35% active | AID 2648;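 active = fluorescence ratio B-score, a plate-corrected score, at least three library SD, with initial intensity B-score within 5 SD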
#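 System: CHO-K1 cells stably expressing KCNQ1 / Medium: assay buffer for compound exposure, DMSO matched across wells / Reagent: thallium- and potassium-containing depolarizing buffer / Compound: one concentration, matched DMSO / Incubation: 20 min compound pretreatment at room temperature / Measured by: kinetic FluxOR fluorescence, 10 s baseline plus 110 s post-stimulus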
# hERG protect: compounds protecting human hERG from proarrhythmic drug block. Q12809. CHO-hERG, FluxOR thallium flux, dofetilide IC70 present. activation (rescue from dofetilide block), less the hit threshold, % at 10 µM. 310,000 tested, 0.51% active. AID 1511;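 active = activation above the mean of controls blocked by dofetilide plus 5 SD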;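 note: thallium influx through hERG after potassium depolarization seen as dye fluorescence rise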
# KCNK3 inh: human KCNK3 channel inhibition, primary screen. O14649. CHO-KCNK3 thallium flux, FluxOR fluorescence; hits give low values. B-score at 10 µM. 340,000 tested, 0.84% active;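 active = B-score under library mean minus 4 SD, starting fluorescence ratio at most library mean plus 5 SD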;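 note: more negative B-score means stronger inhibition of thallium flux through KCNK3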
# KCNK9 block conf: confirmation of human KCNK9 potassium channel inhibitors; inhibition, % at 10 µM; 4,900 tested, 43% active; HEK293 KCNK9 cells, FluxOR thallium flux fluorescence; shares compounds with KCNK9 inh; AID 492992;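 active = thallium signal inhibited by more than 5 SD of the compound-free buffer control wells, on both duplicate plates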;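 note: 0% = assay buffer control wells without compound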
# Kir21 sel: selectivity of KCNK9 modulators against mouse Kir2.1 | Kir2.1 cells, FluxOR thallium flux fluorescence | inhibition, % at 10 µM | 4,900 tested, 4% active | shares compounds with KCNK9 inh | AID 492993;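 active = thallium signal drop more than 5 SD beyond the mean of the no-compound control wells, seen in both duplicate plates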;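 note: signal is fluorescence rise after thallium addition divided by baseline fluorescence; plate controls were assay buffer only for no effect and full block by chlorpromazine control for full effect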
# KCNK9 uninduced: second counter-screen for KCNK9 modulators: effect in non-induced cells; shares compounds with KCNK9 inh; non-induced KCNK9-HEK293, FluxOR thallium flux; inhibition, % at 10 µM; 4,900 tested, 40% active;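 active = thallium signal drop beyond 5 SD of the untreated control mean, on both duplicate plates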;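 note: plate controls were buffer only IC0 wells for no effect and SID17386958 at its maximal inhibitory level for full effect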
# The depositor's hits bear a star; i = inactive; x = no result given. Compounds with a hit are over-represented: about 3.1% of the library has one in this group of screens.
SMILES,KCNQ1 inh,KCNK9 inh,KCNQ1 pot,hERG protect,KCNK3 inh,KCNK9 block conf,Kir21 sel,KCNK9 uninduced
C#CCOC(=O)C1=CCCN(C)C1,x,x,x,x,i,x,x,x
Fc1ccc(C[n+]2c(-c3ccccc3)cc(-c3ccccc3)cc2-c2ccccc2)cc1,6*,-11*,i,-24,x,52%*,68%*,i
O=C1NC(=O)N(c2ccc3c(c2)OCO3)C(=O)/C1=C\c1ccc(-c2ccccc2C(=O)O)o1,i,i,i,-2,i,x,x,x
Cc1ccsc1C(=O)C1CCCN(Cc2cccc(-n3cccn3)c2)C1 (centres undefined),i,i,i,-14,i,i,i,i
CC12CCC(=O)CC1CCC1C2C(=O)CC2(C)C1CCC2(C)O (centres undefined),x,x,x,x,i,x,x,x
CC1CN(c2ccccn2)C(C)CN1C(=O)C(O)(c1ccccc1)c1ccccc1 (centres undefined),x,x,x,x,i,x,x,x
Cc1ccc(/C=C2\C(=O)NC(=S)N(c3ccc(F)cc3)C2=O)o1,i,i,i,0,i,x,x,x
Oc1ccccc1-[n+]1c(-c2ccccc2)cc(-c2ccccc2)c(O)c1-c1ccccc1,i,-8.4*,i,-6,i,i,i,i
Cc1ccc(CN2CCCN(Cc3ccc(C)cc3)S2(=O)=O)cc1,i,i,i,-4,i,i,i,i
Oc1ccc(/C=N/NP(=S)(c2ccccc2)c2ccccc2)c(O)c1O,i,i,i,-12,i,x,x,x
CC(C)n1c(=O)c(C=Nc2ccc(F)cc2)c(O)n(Cc2ccco2)c1=O,i,i,i,-6,i,i,i,i
COc1ccc(-n2c(/C=C/c3ccc(O)c(OC)c3)nc3ccccc3c2=O)cc1,i,i,i,-16,i,x,x,x
Cc1ccc(CN2CCCC(C(=O)c3cccc(C(F)(F)F)c3)C2)o1 (centres undefined),i,i,i,-15,i,i,i,i
O=C(CN1CC=C(c2ccccc2)CC1)Nc1cc(Cl)ccc1Cl,i,i,i,-13,i,i,i,i
CCC(=NCc1cc(OC)cc(OC)c1)c1c(O)n(C2CCCCC2)c(=O)[nH]c1=O,i,i,i,-11,i,x,x,x
COc1ccc(CC(=O)C2C(=O)N(C)c3ccccc32)cc1OC (centres undefined),x,x,x,x,i,x,x,x
COc1cc2c(c(OC)c1O)-c1ccc(OC)c(=O)cc1C(NC(=O)C(F)(F)F)CC2 (centres undefined),x,x,x,x,i,x,x,x
S=C=Nc1cccc(C2(N3CCCCC3)CCCCC2)c1,x,x,x,x,i,x,x,x
COC(=O)C1=C(c2ccc(OC)c(OC)c2)C[C@@H]2CC[C@H]1N2C(=O)NCc1ccco1,x,x,x,x,i,x,x,x
COC(=O)C1=C(c2ccc(F)cc2OCc2ccccc2)C[C@@H]2CC[C@H]1N2C(=O)N1CCCC1,x,x,x,x,i,x,x,x
CCc1cccc(CC)c1NC(=S)N1CC2CC(C1)c1cccc(=O)n1C2 (centres undefined),i,i,i,-6,i,x,x,x
Cn1cc(C=C(C#N)C#N)c2ccccc21,i,-8.4*,i,2,i,i,i,52%*
O=[N+]([O-])c1ccc(-[n+]2c(-c3ccccc3)cc(-c3ccccc3)cc2-c2ccccc2)cc1,i,i,i,-10,i,x,x,x
O=c1[nH]c(=S)n(CCC2=CCCCC2)c(O)c1/C=N/Nc1ccccc1,i,i,i,-13,i,i,i,25%*
Cc1cc(C)cc(N2C(=O)/C(=C\c3ccc(N4CCN(C)CC4)o3)C(=O)NC2=S)c1,10*,-9.1*,i,-30,i,55%*,34%*,70%*
SMILES,KCNQ1 inh,KCNK9 inh,KCNQ1 pot,hERG protect,KCNK3 inh,KCNK9 block conf,Kir21 sel,KCNK9 uninduced
COc1cc(CN2CCCC(C(=O)c3sccc3C)C2)cc(Cl)c1O (centres undefined),i,i,i,-10,i,i,i,i
COc1ccc(OCC#CCN2CCNCC2)cc1,i,i,i,-5,i,x,x,x
CC1CN1P1(=O)OCC(C)([N+](=O)[O-])CO1 (centres undefined),x,x,x,x,i,x,x,x
COC(=O)C1=C(c2cccc(OCc3ccccc3)c2)C[C@@H]2CC[C@H]1N2C(=O)NCCN1CCOCC1,x,x,x,x,i,x,x,x
Cc1ccc(C)c(NP(=O)(Oc2ccccc2)Oc2ccccc2)c1,i,i,i,-3,i,x,x,x
CSc1ncc(CN2CCCC(C(=O)c3sccc3C)C2)cn1 (centres undefined),i,i,i,-5,i,i,i,i
O=C(c1ccccc1F)c1cn(Cc2ccc(F)cc2)c2ccccc12,i,-8.7*,i,-6,i,50%*,i,34%*
Cc1ccc(NS(=O)(=O)c2ccc(OCC(=O)N3CCN(C)CC3)cc2)cc1,i,i,i,-15,i,x,x,x
COc1ccccc1OCCCn1cc(C(C)=O)c2ccccc21,i,i,i,-20,i,x,x,x
FC(F)(F)c1cccc(-n2nnnc2C2(N3CCOCC3)CCCCC2)c1,i,-10*,i,-7,i,42%*,i,35%*
CSc1ccc(C(=O)C2CCCN(Cc3cnc(SC)nc3)C2)cc1 (centres undefined),i,i,i,-10,i,i,i,i
CC12CC(=O)C3C(CCC4CC(=O)C=CC43C)C1CCC2=O (centres undefined),x,x,x,x,i,x,x,x
CCCC(C)CC1(CCO)C(=O)NC(=S)NC1=O (centres undefined),x,x,x,x,i,x,x,x
Cc1ccccc1NS(=O)(=O)c1ccc(OCC(=O)N2CCN(C)CC2)cc1,i,i,i,-9,i,i,i,i
CC(C)(C#CC(=O)O)OOC(c1ccccc1)(c1ccccc1)c1ccccc1,i,i,i,-13,i,i,i,i
COc1ccc(CN2Cc3cnnn3-c3ccccc3C2C)cc1 (centres undefined),x,x,x,x,i,x,x,x
NC(N)=Nc1ccc2[nH]c3c(c2c1)C[C@@]1(O)[C@H]2Cc4ccc(O)c5c4[C@@]1(CCN2CC1CC1)[C@H]3O5,x,x,x,x,i,x,x,x
Oc1c(Cl)c(Cl)c(Cl)c(Cl)c1Cl,i,i,i,-14,i,i,i,i
